Reference: ChEMBL document CHEMBL3414514, “Synthesis and pharmacological evaluation of novel bisindole derivatives bearing oximes moiety: identification of novel proapoptotic agents” (Eur J Med Chem, 2015)
The source made the active and inactive calls. The rule behind the calls is not given here.

Columns and labels:
[1] = Induction of apoptosis in human T24 cells assessed as Bax upregulation after 24 hrs by qRT-PCR analysis; format: functional, cell-based; conditions: T-24
Method in brief: (§1)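 T24 cells treated at […] for 24 h before RNA extraction. SYBR Green qRT-PCR with 500 nM primers: 2 min at 50 C, 10 min at 95 C, then 40 cycles of 15 s at 95 C and 1 min at 60 C. Expression by the ΔCt method against actin, normalized to untreated cells; run in triplicate.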

T-24 [2] = assay: Induction of apoptosis in human T24 cells assessed as viable cells at 10 uM after 24 hrs by annexin-V-FITC/propidium iodide staining-based flow cytometry (reference value: 93.5%); format: functional; conditions: T-24, 24 h, read-out: Activity
[3] = Cytotoxicity against human T24 cells after 2 days by MTT assay; format: functional, cell-based; conditions: T-24, 48 h
Method in brief: (§2)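 Cells grown in medium with 10% heat-inactivated FBS at 37 C under 5% CO2. Compounds dissolved in medium with 1% DMSO; controls received 1% DMSO. After 2 days, MTT (10 mg/mL) added for 4 h, formazan dissolved in DMSO and absorbance read at 570/630 nm. Survival taken relative to negative control; IC50 by Bliss method (n = 5), at least three independent experiments.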

[4] = Induction of apoptosis in human T24 cells assessed as caspase-9 upregulation at IC50 after 24 hrs by qRT-PCR analysis relative to control; format: functional, cell-based; conditions: T-24
[5] = Induction of apoptosis in human T24 cells assessed as caspase-8 upregulation at IC50 after 24 hrs by qRT-PCR analysis relative to control; format: functional, cell-based; conditions: T-24
[6] = Cell cycle arrest in human T24 cells assessed as accumulation at G2 phase at 5 uM after 48 hrs by Rnase A/propidium iodide staining-based flow cytometry (reference value: 3.58%); format: functional; conditions: T-24
Method in brief: (§3)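 T24 cells exposed to […] for 48 h, washed with ice-cold PBS, then fixed and permeabilized overnight in ice-cold 70% ethanol. RNase A (100 mg/mL) treatment at 37 C for 30 min, then PI staining (1 mg/mL) in the dark at 4 C for 30 min. Flow cytometry gave the percentage of cells in G1, S and G2 phase.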

T-24 [7] = assay: Induction of apoptosis in human T24 cells assessed as increase in intracellular ROS level at 5 to 20 uM after 24 hrs by DCFH/DA staining-based fluorescence microscopic analysis; format: functional, cell-based
HepG2 = assay: Cytotoxicity against human HepG2 cells after 2 days by MTT assay; format: functional, cell-based; conditions: HepG2, 48 h; method in brief: as §2
HUVEC = assay: Cytotoxicity against human HUVEC cells after 2 days by MTT assay; format: cell-based; conditions: 48 h; method in brief: as §2
T-24 [8] = assay: Induction of apoptosis in human T24 cells assessed as increase in Bax protein expression after 6 to 24 hrs by Western blotting analysis; format: functional, cell-based
[9] = Induction of apoptosis in human T24 cells assessed as caspase-3 upregulation at IC50 after 24 hrs by qRT-PCR analysis relative to control; format: functional, cell-based; conditions: T-24
T-24 [10] = assay: Induction of apoptosis in human T24 cells assessed as late apoptotic cells at 10 uM after 24 hrs by annexin-V-FITC/propidium iodide staining-based flow cytometry (reference value: 2.08%); format: functional
[11] = Induction of apoptosis in human T24 cells assessed as caspase-9 upregulation after 24 hrs by qRT-PCR analysis; format: functional, cell-based; conditions: T-24; method in brief: as §1
[12] = Cell cycle arrest in human T24 cells assessed as reduction in CDK4 level after 24 hrs by Western blotting analysis; format: functional, cell-based; conditions: T-24
Method in brief: (§4)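 T24 cells treated at […] for 24 h and lysed in ice-cold RIPA buffer with protease inhibitors and NaF. Protein measured by Bradford; 30 micrograms per lane run on 12% SDS-PAGE and transferred to PVDF. Blocked 2 h at room temperature, primary antibody overnight at 4 C, HRP secondary (1:2000) 1 h, chemiluminescence detection.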

T-24 [13] = assay: Induction of apoptosis in human T24 cells assessed as increase in caspase-9 protein expression at 20 uM after 6 to 24 hrs by Western blotting analysis; format: functional, cell-based
T-24 [14] = assay: Induction of apoptosis in human T24 cells assessed as early apoptotic cells at 20 uM after 24 hrs by annexin-V-FITC/propidium iodide staining-based flow cytometry (reference value: 2.74%); format: functional
[15] = Cytotoxicity against human SKOV3 cells after 2 days by MTT assay; format: functional, cell-based; conditions: SK-OV-3, 48 h; method in brief: as §2
[16] = Induction of apoptosis in human T24 cells assessed as caspase-3 upregulation after 24 hrs by qRT-PCR analysis; format: functional, cell-based; conditions: T-24; method in brief: as §1
T-24 [17] = assay: Induction of apoptosis in human T24 cells assessed as increase in caspase-3 protein expression at 20 uM after 6 to 24 hrs by Western blotting analysis; format: functional, cell-based
[18] = Cell cycle arrest in human T24 cells assessed as accumulation at S phase at 10 uM after 48 hrs by Rnase A/propidium iodide staining-based flow cytometry (reference value: 62%); format: functional; conditions: T-24; method in brief: as §3
T-24 [19] = assay: Induction of apoptosis in human T24 cells assessed as viable cells at 5 uM after 24 hrs by annexin-V-FITC/propidium iodide staining-based flow cytometry (reference value: 93.5%); format: functional; conditions: T-24, 24 h, read-out: Activity
[20] = Cell cycle arrest in human T24 cells assessed as increase in p27 level after 24 hrs by Western blotting analysis; format: functional, cell-based; conditions: T-24; method in brief: as §4
MGC-803 = assay: Cytotoxicity against human MGC803 cells after 2 days by MTT assay; format: functional, cell-based; conditions: MGC-803, 48 h; method in brief: as §2
A549 = assay: Cytotoxicity against human A549 cells after 2 days by MTT assay; format: functional, cell-based; conditions: A549, 48 h; method in brief: as §2
[21] = Cell cycle arrest in human T24 cells assessed as increase in p16 level after 24 hrs by Western blotting analysis; format: functional, cell-based; conditions: T-24; method in brief: as §4
[22] = Cell cycle arrest in human T24 cells assessed as accumulation at G1 phase at 5 uM after 48 hrs by Rnase A/propidium iodide staining-based flow cytometry (reference value: 34.43%); format: functional; conditions: T-24; method in brief: as §3
NCI-H460 = assay: Cytotoxicity against human NCI-H460 cells after 2 days by MTT assay; format: functional, cell-based; conditions: NCI-H460, 48 h; method in brief: as §2
[23] = Cell cycle arrest in human T24 cells assessed as increase in p21 level after 24 hrs by Western blotting analysis; format: functional, cell-based; conditions: T-24; method in brief: as §4
[24] = Induction of apoptosis in human T24 cells assessed as tp53 upregulation after 24 hrs by qRT-PCR analysis; format: functional, cell-based; conditions: T-24
[25] = Cell cycle arrest in human T24 cells assessed as accumulation at G1 phase at 10 uM after 48 hrs by Rnase A/propidium iodide staining-based flow cytometry (reference value: 34.43%); format: functional; conditions: T-24; method in brief: as §3
T-24 [26] = assay: Induction of apoptosis in human T24 cells assessed as pycnosis at 5 to 20 uM after 24 hrs by AO/EB staining-based fluorescence microscopic analysis relative to control; format: functional, cell-based
Method in brief: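 T24 cells seeded at 5 × 10^4 cells/mL on cover slips. Medium was replaced with fresh medium containing 10% FBS and compound at 5, 10 or 20 µM for 24 h. Cover slips were inverted onto AO/EB stain and viewed by fluorescence microscopy. Live cells score uniform green, early apoptotic green-yellow, late apoptotic orange, and necrotic orange without condensed chromatin. Untreated cells served as control.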

T-24 [27] = assay: Induction of apoptosis in human T24 cells assessed as early apoptotic cells at 5 uM after 24 hrs by annexin-V-FITC/propidium iodide staining-based flow cytometry (reference value: 2.74%); format: functional

## COc1ccc2c(c1)/C(=N\O)C(c1c[nH]c3ccc(OC)cc13)=N2
[1]
  Activity: Dose-dependent effect
T-24 [2]
  viability at 10 µM: 79.9%
[3]
  IC50: 4.31 µM
[4]
  fold change (FC): 27.1
[5]
  fold change (FC): 8.03
[6]
  Activity: 3.11%
T-24 [7]
  Activity: Active
HepG2
  IC50: 9.92 µM
HUVEC
  IC50: > 100 µM
T-24 [8]
  Activity: Dose-dependent effect
[9]
  fold change (FC): 24.8
T-24 [10]
  Activity: 7.06%
[11]
  Activity: Dose-dependent effect
[12]
  Activity: Dose-dependent effect
T-24 [13]
  Activity: Active
T-24 [14]
  Activity: 32.7%
[15]
  IC50: 12.5 µM
[16]
  Activity: Dose-dependent effect
T-24 [17]
  Activity: Active
[18]
  Activity: 37.5%
T-24 [19]
  viability at 5 µM: 85.9%
[20]
  Activity: Dose-dependent effect
MGC-803
  IC50: 7.66 µM
A549
  IC50: 6.09 µM
[21]
  Activity: Dose-dependent effect
[22]
  Activity: 45%
NCI-H460
  IC50: 9.83 µM
[23]
  Activity: Dose-dependent effect
[24]
  Activity: Dose-dependent effect
[25]
  Activity: 57%
T-24 [26]
  Activity: Active
T-24 [27]
  Activity: 6.89%
